ChEMBL document CHEMBL2424623, “Enantioselective binding of chiral 1,14-dimethyl[5]helicene-spermine ligands with B- and Z-DNA” (Bioorg Med Chem, 2013)
“And” between values parts separate entries of the source, which are not always exact repeats. Equal entries are not always repeated. The source made the active and inactive calls. The calls are words filed in the database; no cut-off is given here.

How the values were obtained:
[1] = Binding affinity to d(CGCGCG)2 DNA (unknown origin) assessed as association constant at 3.5 compound to DNA molar ratio by ITC analysis
Procedure, shortened: (§1)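 Isothermal titration calorimetry at 25.0 °C. Ligand at 1 mM, dissolved in the final ODN dialysate, was titrated into 10.0 µM duplex d(CGCGCG)2 or d(CGCm8GCG)2 in 5 mM Na cacodylate, 100 mM NaCl, pH 7.0. The first 2 µL injection was followed by 10 µL injections, and the first injection was discarded. Samples were degassed. Stoichiometry is ligand per duplex.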

[2] = Binding affinity to d(CGCm8GCG)2 DNA (unknown origin) assessed as change in UV-melting temperature at 5 uM
Procedure, shortened: (§2)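 UV melting used 5 µM B- or Z-DNA in 5 mM Na cacodylate, 100 mM NaCl, pH 7.0, with or without 5 µM ligand. Temperature was ramped at 1 °C/min between 10 and 60 °C.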

[3] = Dissociation rate to 5'-biotin-conjugated d(TTTTCGCGCG-TTTT-CGCGCG) DNA (unknown origin) measured for 150 seconds by SPR analysis
[4] = Binding affinity to d(CGCGCG)2 DNA (unknown origin) assessed as change in UV-melting temperature at 5 uM; procedure, shortened: as §2
[5] = Binding affinity to d(CGCm8GCG)2 DNA (unknown origin) assessed as association constant at 4.1 compound to DNA molar ratio by ITC analysis; procedure, shortened: as §1
[6] = Dissociation rate to 5'-biotin-conjugated d(TTTTCGCm8GCG-TTTT-CGCm8GCG) DNA (unknown origin) measured for 150 seconds by SPR analysis
[7] = Binding affinity to d(CGCGCG)2 DNA (unknown origin) assessed as association constant at 4.0 compound to DNA molar ratio by ITC analysis; procedure, shortened: as §1
[8] = Binding affinity to d(CGCGCG)2 DNA (unknown origin) assessed as association constant at 2.0 compound to DNA molar ratio by ITC analysis; procedure, shortened: as §1
[9] = Selectivity ratio of Ka for 5'-biotin-conjugated d(TTTTCGCm8GCG-TTTT-CGCm8GCG) DNA (unknown origin) to Ka for 5'-biotin-conjugated d(TTTTCGCGCG-TTTT-CGCGCG) DNA (unknown origin)
[10] = Selectivity ratio of Ka for 5'-biotin-conjugated d(TTTTCGCGCG-TTTT-CGCGCG) DNA (unknown origin) to Ka for 5'-biotin-conjugated d(TTTTCGCm8GCG-TTTT-CGCm8GCG) DNA (unknown origin)
[11] = Induction of d(CGCGCG)2 DNA (unknown origin) to d(CGCm8GCG)2 DNA transition up to 160 uM by CD spectra analysis in presence of low concentration of NaCl
Procedure, shortened: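 CD at 20 °C in a 2 mm cell. 20 µM d(CGCGCG)2 in 5 mM Na cacodylate, 100 mM NaCl, pH 7.0, was titrated with ligand stock from 0 to 160 µM. Spectra were blank-corrected and averaged over four scans.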

[12] = Binding affinity to d(CGCm8GCG)2 DNA (unknown origin) assessed as association constant at 1.7 compound to DNA molar ratio by ITC analysis; procedure, shortened: as §1
[13] = Binding affinity to d(CGCm8GCG)2 DNA (unknown origin) assessed as association constant at 1.8 compound to DNA molar ratio by ITC analysis; procedure, shortened: as §1
[14] = Binding affinity to d(CGCGCG)2 DNA (unknown origin) assessed as association constant at 2:1 DNA to compound ratio by ITC analysis; procedure, shortened: as §1
[15] = Selectivity ratio of Ka for d(CGCm8GCG)2 DNA (unknown origin) to Ka for d(CGCGCG)2 DNA (unknown origin); procedure, shortened: as §1
[16] = Selectivity ratio of Ka for d(CGCGCG)2 DNA (unknown origin) to Ka for d(CGCm8GCG)2 DNA (unknown origin); procedure, shortened: as §1

Row | Ka [1] [×10⁷ /M] | ΔTm [2] | koff [3] | ΔTm [4] [°C] | Ka [5] [×10⁷ /M] | koff [6] | Ka [7] [×10⁷ /M] | Ka [8] [×10⁷ /M] | Selectivity ratio [9] | Selectivity ratio [10] | Activity [11] | Ka [12] [×10⁷ /M] | Ka [13] [×10⁷ /M] | Ka [14] [×10⁸ /M] | Selectivity ratio [15] | Selectivity ratio [16] | SMILES
1 | 0.62 | 18 °C | 7.49 ×10⁻³ /s | 16 | 0.31 | 6.66 ×10⁻³ /s | – | – | – | – | – | – | – | – | – | – | NCCCNCCCCNCCCN1C(=O)C(c2ccc3ccccc3c2)=C(c2ccc3ccccc3c2)C1=O
2 | – | 7.5 °C and 3.3 °C | 3.7 ×10⁻³ /s and 8.59 ×10⁻³ /s | – | – | 5.48 ×10⁻³ /s and 6.68 ×10⁻³ /s | 0.083 | 36.7 | 2 | 7 | Active | 0.67 | 0.17 | 3.7 | 2 | 50 | Cc1cccc2ccc3c4c(c5ccc6cccc(C)c6c5c3c12)C(=O)N(CCCNCCCCNCCCN)C4=O
